Compound activity from PubChem.
pPAFAH inh – inhibitors of human plasma PAF acetylhydrolase (pPAFAH); inhibition, % at 3.39 µM; recombinant pPAFAH, FP-rhodamine probe fluorescence polarization; actives 1.5% (n = 330,000);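 active means inhibition above the mean inhibition across the screen plus 3 SD, cut at about 25% in these data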;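 further: inhibitors block binding of the rhodamine activity-based probe so polarization drops; 0% = enzyme with DMSO and 100% = wells lacking pPAFAH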
PAFAH2 inh – PAFAH2 (human) inhibition; actives 0.99% (n = 340,000); recombinant PAFAH2, FP-rhodamine activity probe, fluorescence polarization; AID 492956; Q99487; inhibition, % at 3.39 µM;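 active means inhibition above the mean over all tested compounds plus 3 SD, cut at about 30% in these data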;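 further: inhibitors block probe labeling of enzyme so polarization drops; 0% = enzyme with DMSO and 100% = wells lacking PAFAH2 protein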
ARFGAP1 inh – rat ARFGAP1 inhibition; Q62848; Arfgap1-stimulated ARF1 GTP hydrolysis, GDP FP detection; inhibition, % at 16.5 µM; actives 0.26% (n = 360,000); AID 651572;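 active means inhibition above a per-plate limit, mean inhibition of low control wells plus 3 SD, cut at about 25% in these data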;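 further: 0% = DMSO wells with enzyme and 100% = wells lacking Arfgap1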
Target sequence (Q62848 1-136 limits assumed): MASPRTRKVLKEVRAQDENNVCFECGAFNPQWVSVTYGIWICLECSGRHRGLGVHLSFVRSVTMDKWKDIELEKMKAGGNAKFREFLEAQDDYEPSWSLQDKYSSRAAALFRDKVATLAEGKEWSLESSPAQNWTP
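Replicates: Single well per compound | Assay system: Truncated rat Arfgap1 GAP domain | Control set: No-Arfgap1 wells (100%) versus DMSO full-reaction wells (0%) | Times: Enzyme reaction 120 min at 25 °C after 20 min preincubation | Reagent: Human ARF1(Δ1-17)-GTP substrate | Measured by: Tracer-displacement fluorescence polarization with EDTA stop, 620/688 nm | Measure: Percent inhibition of Arfgap1-stimulated GTP hydrolysis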
PAFAH1B2 FP inh – inhibitors of human PAFAH1B2; P68402; actives 1.2% (n = 340,000); AID 492953; recombinant PAFAH1B2, FP-rhodamine activity probe, fluorescence polarization; inhibition, % at 3.39 µM;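 active means inhibition above the mean of all tested compounds plus 3 SD, cut at about 24% in these data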;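 further: 0% = enzyme with DMSO and 100% = wells lacking PAFAH1B2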
Target sequence (P68402 whole entry, looked up): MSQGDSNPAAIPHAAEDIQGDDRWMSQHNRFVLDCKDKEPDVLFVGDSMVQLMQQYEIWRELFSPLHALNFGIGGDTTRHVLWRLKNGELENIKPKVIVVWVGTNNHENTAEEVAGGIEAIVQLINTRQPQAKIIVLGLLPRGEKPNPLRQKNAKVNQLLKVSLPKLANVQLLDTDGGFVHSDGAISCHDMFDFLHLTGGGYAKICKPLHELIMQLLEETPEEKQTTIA
PAFAH1B3 inh – blocks human PAF acetylhydrolase 1B catalytic subunit 3; Q15102; recombinant PAFAH1B3, FP-rhodamine probe, fluorescence polarization; inhibition, % at 3.39 µM; actives 0.28% (n = 340,000);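 active means inhibition above the screen-wide average of all tested compounds plus 3 SD, cut at about 25% in these data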;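 further: 0% = enzyme with DMSO only and 100% = wells lacking PAFAH1B3 protein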
Target sequence (Q15102 whole entry, looked up): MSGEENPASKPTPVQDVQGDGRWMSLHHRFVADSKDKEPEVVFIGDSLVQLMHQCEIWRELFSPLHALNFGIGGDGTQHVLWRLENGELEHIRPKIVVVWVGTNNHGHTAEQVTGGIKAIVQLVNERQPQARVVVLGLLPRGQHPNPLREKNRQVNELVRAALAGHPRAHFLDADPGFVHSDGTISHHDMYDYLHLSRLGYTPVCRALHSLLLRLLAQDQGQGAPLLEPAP
ASAP1 GAP inh – ASAP1 ArfGAP inhibition. Q9ULH1. ASAP1-stimulated ARF1 GTP hydrolysis, GDP FP detection. inhibition, % at 16.5 µM. actives 0.19% (n = 360,000). AID 624377; in the data active means inhibition above about 25%;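 further: 0% = vehicle with enzyme and substrate and 100% = no enzyme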
PAFAH2 confirm – confirmation of human PAFAH2 inhibitors. shares compounds with PAFAH2 inh. recombinant PAFAH2, FP-rhodamine activity probe, fluorescence polarization. actives 65% (n = 2,300). AID 493030. inhibition, % at 3.39 µM;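 active means mean inhibition over three repeats above a set limit taken from the earlier primary screen, cut at about 30% in these data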;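 further: inhibitor blocks binding of rhodamine activity probe so polarization falls; 0% = enzyme with DMSO and 100% = wells lacking PAFAH2 protein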
PAFAH1B3 conf FP – PAFAH1B3 (human) inhibition, confirmed; actives 30% (n = 390); inhibition, % at 3.39 µM; shares compounds with PAFAH1B3 inh; recombinant PAFAH1B3, FP-Rh activity-based probe, fluorescence polarization;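 active means average inhibition over triplicate runs above the hit cutoff set in the earlier primary screen, cut at about 25% in these data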;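 further: 0% = enzyme with DMSO and 100% = wells lacking PAFAH1B3 protein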
ASAP1 inh confirm – ASAP1 inhibition confirmed; inhibition, % at 16.5 µM; actives 37% (n = 620); shares compounds with ASAP1 GAP inh; ASAP1-stimulated Arf1 GTPase, GDP fluorescence polarization; AID 624431;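 active means mean inhibition over triplicates exceeds the hit threshold derived for the earlier primary screening run, cut at about 25% in these data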
* = called active by the depositor; · = no result given. Only some compounds are listed: those with a hit (about 2.7% of all), similar ones and a draw of the others.

SMILES	pPAFAH inh	PAFAH2 inh	ARFGAP1 inh	PAFAH1B2 FP inh	PAFAH1B3 inh	ASAP1 GAP inh	PAFAH1B3 conf FP	others
Cc1nnc(SCC(=O)Nc2cc(Cl)ccc2Cl)n1CC1CCCO1 (stereo not drawn)	1	-5	0	0	-5	-1	·
Cc1ccc(C(=O)NC2(O)C(=O)c3ccccc3C2=O)cc1C	2	24	22	8	37*	24	37*
CCn1c(=O)cc(SCC(=O)N(C)Cc2ccccc2)c2ccccc21	10	10	16	4	3	-1	·
Cc1ccc(-n2c(Cc3cccn3C)nnc2SCC(N)=O)cc1	23	-14	7	4	2	8	·
COc1ccc(Cn2c(O)c(/C=N/NC(=O)c3cccnc3)c3ccccc3c2=O)cc1	·	19	3	13	26*	20	18
Cc1cc(Cl)ccc1NC(=O)CCC(=O)N/N=C/c1cc([N+](=O)[O-])ccc1O	2	6	8	3	3	14	·
Cc1cccc(N2C(=O)CC(N3CCN(c4ccccn4)CC3)C2=O)c1 (stereo not drawn)	-1	-3	0	0	7	6	·
Cc1ccc(-n2sc3cc(F)ccc3c2=O)c(C)c1	·	·	0	·	·	-3	·
CCOc1ccccc1C(=O)N(Cc1ccc(C)o1)C1CCS(=O)(=O)C1 (stereo not drawn)	1	0	7	2	12	7	·
N#Cc1cc2ccc(N3CCOCC3)cc2cc1C#N	9	18	4	7	60*	30*	15	ASAP1 inh confirm=6
N#CC1=C(S)N(c2ccccc2)C(c2ccco2)NC1=O (stereo not drawn)	4	8	1	2	10	5	·
O=C(O)CCCN1C(=O)/C(=C\C(Cl)=C\c2ccccc2)SC1=S	·	61*	0	4	8	33*	·	PAFAH2 confirm=17;ASAP1 inh confirm=61*
CCN(CC)c1ccc(/C=N/NC(=O)Cc2nnc(NC(=O)Nc3ccccc3)s2)cc1	20	16	-5	19	35*	3	26*
CCCS(=O)(=O)c1c(S(=O)(=O)CCC)c2c(C)cccn2c1C(=O)N/N=C/c1cc(O)cc(O)c1	15	2	4	-2	27*	-13	11
O=C1NC(=S)S/C1=C\C=C\c1ccc([N+](=O)[O-])o1	·	43*	8	9	17	29*	·	PAFAH2 confirm=27;ASAP1 inh confirm=11
CCOC(=O)c1c2c(n(C)c1C)C(=O)C(=O)c1ccc(Br)cc1-2	-3	22	-4	8	36*	17	21
CN(C1(C)CCS(=O)(=O)C1)S(=O)(=O)c1ccc2ccccc2c1 (stereo not drawn)	3	7	-2	-1	6	12	·
CC1OC(Nc2cccc3ccccc23)C(O)C(O)C1O (stereo not drawn)	0	14	9	4	32*	26*	9	ASAP1 inh confirm=4
COc1ccc(C(=O)C[C@@H]2OC[C@H](C(C)C)N2S(=O)(=O)c2ccc(C)cc2)cc1OC	·	·	2	·	·	-10	·
Cc1cccc(NC(=O)c2nc[nH]c2C(=O)Nc2cc(Br)ccc2F)c1	·	·	5	·	·	4	·
COc1ccc(CCn2c(C)cc(C(=O)CSc3nnc(N)s3)c2C)cc1	0	1	·	1	12	·	·
O=C(NCc1ccccc1)C(=O)NCC1OCCCN1S(=O)(=O)c1cccs1 (stereo not drawn)	9	2	3	15	-5	8	·
Cc1ccc(O)c(C=Nc2cc(C)ccc2O)c1	16	2	·	1	11	·	·
COc1ccc2c3c(cccc13)N(C)N=C2C	23	16	-13	13	27*	-4	25
O=C(/C=C/c1ccc(O)cc1)c1ccc(NC2=C(N3CCCCC3)C(=O)c3ccccc3C2=O)cc1	7	25	14	14	54*	23	22
SMILES	pPAFAH inh	PAFAH2 inh	ARFGAP1 inh	PAFAH1B2 FP inh	PAFAH1B3 inh	ASAP1 GAP inh	PAFAH1B3 conf FP	others
CCN(CC)c1ccc(C(=O)O)cc1	2	0	-7	2	7	6	·
S=C(Nc1ccc2nsnc2c1)N1CCCCC1	1	15	22	12	51*	25*	9	ASAP1 inh confirm=0
COC(=O)c1ccc(C(=O)OCc2nc3cc4ccccc4cc3[nH]2)cc1	-3	3	5	4	-14	26*	·	ASAP1 inh confirm=5
Cc1ccc(S(=O)(=O)NC(CCCNC(=O)OCc2ccccc2)C(=O)O)cc1 (stereo not drawn)	·	·	8	·	·	5	·
O=C(O)[C@@H]1[C@H]2C[C@H]3c4[nH]c5ccccc5c4CCN3C[C@@H]2CC[C@@H]1O	8	6	4	17	28*	-13	24
COC(=O)C1=C(C)N(Cc2ccc(C(F)(F)F)cc2)C(=NCc2ccc(C(F)(F)F)cc2)NC1c1ccccc1C(F)(F)F (stereo not drawn)	·	·	0	·	·	14	·
CC1=CC(C)(C)NC(=S)N1c1cccc2cc(S(=O)(=O)O)ccc12	23	12	5	11	29*	-7	24
O=c1cc(CCl)nc2sc3ccccc3n12	7	-1	2	-3	60*	4	73*
CNC(=O)c1ccccc1C1(O)c2ccccc2CCc2ccccc21	·	·	-1	·	·	12	·
O=C(COC(=O)c1ccc2ccccc2n1)NCc1ccccc1	20	-6	8	4	47*	4	6
C=CC(=O)Nc1ccc(Br)cc1	1	-4	-10	4	63*	-8	57*
COc1ccc(OC)c(NC(=O)COC(=O)c2ccc(-n3cnnn3)cc2)c1	0	8	11	4	10	13	·
C=CCn1c(C)cc(-c2csc(NC)n2)c1C	·	0	0	0	7	26*	·	ASAP1 inh confirm=5
O=C(CSc1ncc(S(=O)(=O)c2ccccc2)c(=O)[nH]1)Nc1ccccc1Cl	-5	8	-1	-1	56*	5	51*
Cc1cc(C(=O)OCC(=O)N2CCC(c3ccccc3)=N2)ccc1[N+](=O)[O-]	1	-5	8	-1	2	6	·
COc1ccccc1CCn1cnc(-c2cccc(Br)c2)c1CC(C)C	·	·	-5	·	·	-8	·
O=C(COC(=O)c1cnccn1)Nc1ccc(Cl)cn1	5	-5	5	-2	5	-10	·
CC(C)C(=O)Nc1ccccc1Cc1ccccc1	-2	3	-11	1	5	2	·
Cc1ccc(S(=O)(=O)NCCC(=O)Nc2ccncc2)cc1C	5	-6	9	1	6	10	·
